Reference: ChEMBL document CHEMBL1821687, “Discovery, synthesis, and biological evaluation of novel SMN protein modulators” (J Med Chem, 2011)
Calls of active or inactive are those of the source. The rule behind the calls is not given here.

What was measured:
[1] = molecular target: T1, Luciferin 4-monooxygenase (Luciola lateralis, UniProt Q01158); test: Inhibition of fire fly luciferase; set-up: species or system Aquatica lateralis; conditions: read-out: IC50
T1 sequence (Q01158 whole entry): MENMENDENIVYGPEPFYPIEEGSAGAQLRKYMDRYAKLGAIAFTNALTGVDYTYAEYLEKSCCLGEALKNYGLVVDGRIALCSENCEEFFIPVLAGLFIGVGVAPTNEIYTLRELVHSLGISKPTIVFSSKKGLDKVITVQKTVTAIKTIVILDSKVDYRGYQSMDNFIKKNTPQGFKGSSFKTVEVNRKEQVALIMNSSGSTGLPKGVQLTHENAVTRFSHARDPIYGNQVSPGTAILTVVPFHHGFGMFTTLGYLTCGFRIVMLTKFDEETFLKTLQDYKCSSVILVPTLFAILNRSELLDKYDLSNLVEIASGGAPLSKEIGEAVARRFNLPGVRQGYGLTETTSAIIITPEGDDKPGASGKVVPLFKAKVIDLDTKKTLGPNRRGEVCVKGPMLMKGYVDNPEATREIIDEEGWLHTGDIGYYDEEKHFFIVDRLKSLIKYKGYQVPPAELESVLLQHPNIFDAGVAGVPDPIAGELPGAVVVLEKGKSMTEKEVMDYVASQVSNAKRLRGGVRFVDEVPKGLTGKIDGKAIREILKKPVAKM

Caco-2 [2] = test: Apparent permeability from apical side to basolateral side of human Caco2 cells at 10 uM; assay type: ADME, cell-based; conditions: caco-2, 10 µM
Caco-2 [3] = test: Apparent permeability from basolateral side to apical side of human Caco2 cells at 10 uM; assay type: ADME, cell-based; conditions: caco-2, 10 µM
[4] = molecular target: Survival motor neuron protein (Homo sapiens) (UniProt Q16637); test: Activation of SMN expressed in HEK293 cells assessed as rate of induction by SMN2-promotor driven luciferase reporter gene assay relative to basal level; assay type: cell-based; set-up: concentration or dose not given beside the values
Chain of Survival motor neuron protein (Homo sapiens) (Q16637 whole entry): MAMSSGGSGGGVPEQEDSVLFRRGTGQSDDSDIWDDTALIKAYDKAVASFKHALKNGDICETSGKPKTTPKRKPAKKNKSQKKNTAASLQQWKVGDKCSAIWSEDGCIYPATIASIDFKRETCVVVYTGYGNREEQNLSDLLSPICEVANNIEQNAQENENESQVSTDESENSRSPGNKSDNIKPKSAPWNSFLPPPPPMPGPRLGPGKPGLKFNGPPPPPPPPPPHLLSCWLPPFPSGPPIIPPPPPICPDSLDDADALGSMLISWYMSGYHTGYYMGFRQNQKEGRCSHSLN
Outline: (§1)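 HEK-293 cells stably carrying the SMN2 reporter construct, kept in DMEM with 10% FCS, glutamax, pyruvate, pen/strep and 200 µg/mL hygromycin, and assayed without hygromycin. 2,000 cells/well were plated and adhered overnight at 37 °C, 5% CO2. Compounds were added as a 7-point titration, 50 µM to 25 nM final, in 0.46% DMSO, for 30–36 h. OneGlo luminescence was normalized to 4.5 mM sodium butyrate (100%) and DMSO (0%).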

Liver = test: Half-life in mouse liver microsome at 1 uM; assay type: ADME; conditions: microsomes
[5] = molecular target: Survival motor neuron protein (Homo sapiens) (UniProt Q16637); test: Activation of SMN expressed in HEK293 cells assessed as concentration required to reach 50% of maximum luciferase signal by SMN2-promotor driven luciferase reporter gene assay; assay type: cell-based; outline: as §1
[6] = Plasma concentration in Swiss albino mouse at 30 mg/kg, po after 8 hrs; assay type: ADME, organism-based; set-up: dose 30 mg/kg, route oral
Outline: (§2)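 Male Swiss Albino mice received a single 30 mg/kg oral gavage dose. Compound levels were measured in plasma and brain over time, and PK parameters were derived from the concentration–time data.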

Plasma [7] = test: Cmax in plasma of Swiss albino mouse at 30 mg/kg, po; assay type: ADME, organism-based; set-up: dose 30 mg/kg, route oral; conditions: in vivo; outline: as §2
Plasma [8] = test: Half-life in plasma of Swiss albino mouse at 30 mg/kg, po; assay type: ADME, organism-based; set-up: dose 30 mg/kg, route oral; conditions: in vivo; outline: as §2
Plasma [9] = test: AUC (infinity) in plasma of Swiss albino mouse at 30 mg/kg, po; assay type: ADME, organism-based; set-up: dose 30 mg/kg, route oral, time infinity; conditions: in vivo; outline: as §2
Brain [10] = test: Drug level in Swiss albino mouse brain at 30 mg/kg, po after 12 hrs; assay type: ADME, organism-based; set-up: dose 30 mg/kg, route oral; conditions: in vivo; outline: as §2
[11] = Plasma concentration in Swiss albino mouse at 30 mg/kg, po after 0.083 hrs; assay type: ADME, organism-based; set-up: dose 30 mg/kg, route oral
[12] = Plasma concentration in Swiss albino mouse at 30 mg/kg, po after 2 hrs; assay type: ADME, organism-based; set-up: dose 30 mg/kg, route oral; outline: as §2
Plasma [13] = test: AUClast in plasma of Swiss albino mouse at 30 mg/kg, po; assay type: ADME, organism-based; set-up: time 0 - last, dose 30 mg/kg, route oral; conditions: in vivo; outline: as §2
[14] = Plasma concentration in Swiss albino mouse at 30 mg/kg, po after 0.25 hrs; assay type: ADME, organism-based; set-up: dose 30 mg/kg, route oral; outline: as §2
[15] = Plasma concentration in Swiss albino mouse at 30 mg/kg, po after 0.5 hrs; assay type: ADME, organism-based; set-up: dose 30 mg/kg, route oral; outline: as §2
[16] = Plasma concentration in Swiss albino mouse at 30 mg/kg, po after 24 hrs; assay type: ADME, organism-based; set-up: dose 30 mg/kg, route oral; outline: as §2
Brain [17] = test: Drug level in Swiss albino mouse brain at 30 mg/kg, po after 1 hr; assay type: ADME, organism-based; set-up: dose 30 mg/kg, route oral; conditions: in vivo; outline: as §2
Brain [18] = test: Drug level in Swiss albino mouse brain at 30 mg/kg, po after 0.25 hr; assay type: ADME, organism-based; set-up: dose 30 mg/kg, route oral; conditions: in vivo; outline: as §2
Brain [19] = test: Drug level in Swiss albino mouse brain at 30 mg/kg, po after 0.5 hr; assay type: ADME, organism-based; set-up: dose 30 mg/kg, route oral; conditions: in vivo; outline: as §2
[20] = Plasma concentration in Swiss albino mouse at 30 mg/kg, po after 12 hrs; assay type: ADME, organism-based; set-up: dose 30 mg/kg, route oral; outline: as §2
[21] = Plasma concentration in Swiss albino mouse at 30 mg/kg, po after 1 hr; assay type: ADME, organism-based; set-up: dose 30 mg/kg, route oral; outline: as §2
Brain [22] = test: Drug level in Swiss albino mouse brain at 30 mg/kg, po after 2 hrs; assay type: ADME, organism-based; set-up: dose 30 mg/kg, route oral; conditions: in vivo; outline: as §2
Brain [23] = test: Half-life in brain of Swiss albino mouse at 30 mg/kg, po; assay type: ADME, organism-based; set-up: dose 30 mg/kg, route oral; conditions: in vivo; outline: as §2
Brain [24] = test: Drug level in Swiss albino mouse brain at 30 mg/kg, po after 24 hrs; assay type: ADME, organism-based; set-up: dose 30 mg/kg, route oral; conditions: in vivo; outline: as §2
[25] = Plasma concentration in Swiss albino mouse at 30 mg/kg, po after 4 hrs; assay type: ADME, organism-based; set-up: dose 30 mg/kg, route oral; outline: as §2
Brain [26] = test: Cmax in brain of Swiss albino mouse at 30 mg/kg, po; assay type: ADME, organism-based; set-up: dose 30 mg/kg, route oral; conditions: in vivo; outline: as §2
Brain [27] = test: AUC (infinity) in brain of Swiss albino mouse at 30 mg/kg, po; assay type: ADME, organism-based; set-up: time infinity, dose 30 mg/kg, route oral; conditions: in vivo; outline: as §2
Brain [28] = test: AUClast in brain of Swiss albino mouse at 30 mg/kg, po; assay type: ADME, organism-based; set-up: time 0 - last, dose 30 mg/kg, route oral; conditions: in vivo; outline: as §2
Brain [29] = test: Drug level in Swiss albino mouse brain at 30 mg/kg, po after 8 hrs; assay type: ADME, organism-based; set-up: dose 30 mg/kg, route oral; conditions: in vivo; outline: as §2
Brain [30] = test: Drug level in Swiss albino mouse brain at 30 mg/kg, po after 0.083 hr; assay type: ADME, organism-based; set-up: dose 30 mg/kg, route oral; conditions: in vivo
Brain [31] = test: Drug level in Swiss albino mouse brain at 30 mg/kg, po after 4 hrs; assay type: ADME, organism-based; set-up: dose 30 mg/kg, route oral; conditions: in vivo; outline: as §2
[32] = Ratio of AUC in brain to AUC in plasma in Swiss albino mouse at 30 mg/kg, po; assay type: ADME, organism-based; set-up: dose 30 mg/kg, route oral; conditions: brain and plasma
Outline: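 Single oral gavage dose of 30 mg/kg given to male Swiss Albino mice; compound concentrations measured in both plasma and brain, from which brain and plasma exposure parameters were derived; animals observed for behavioural disturbance throughout the study.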

[33] = molecular target: Survival motor neuron protein (Homo sapiens) (UniProt Q16637); test: Activation of SMN expressed in HEK293 cells by SMN2-promotor driven luciferase reporter gene assay; assay type: cell-based; outline: as §1
[34] = molecular target: Survival motor neuron protein (Homo sapiens) (UniProt Q16637); test: Activation of SMN in human fibroblast cells obtained from type 1 SMA patients assessed as increase in SMN protein level by quantitative Western blot method; assay type: cell-based
Outline: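 Type I SMA patient fibroblasts (3813 line) were seeded at 8,000 cells/cm2 24 h before dosing, with medium and compound renewed every 24 h for 72 h. Lysates (10 µg protein/lane) were immunoblotted for SMN (4f11 antibody) and α-tubulin. Band intensity was normalized to tubulin and expressed as fold over the DMSO control.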

[35] = Half-life in human serum; assay type: ADME, cell-free

CC(C)Oc1cccc(-c2ccnc(N3CCC(C(N)=O)CC3)n2)c1
IC50 [1]: 10 µM
Papp (Caco-2 [2]): 40.1 ×10⁻⁶ cm/s
Papp (Caco-2 [3]): 17.3 ×10⁻⁶ cm/s
Activity [4]: 298%
t1/2 (Liver): 0.3 h
Activity [5]: 0.154 µM

CC(C)Oc1cccc(-c2cnc(N3CCC(C(N)=O)CC3)s2)c1
concentration at 8 h [6]: 25 nM
Cmax (Plasma [7]): 3720 nM
t1/2 (Plasma [8]): 5.78 h
AUC (Plasma [9]): 1429 ng·h/mL
Drug uptake (Brain [10]): 0 µmol/kg
concentration at 0.083 h [11]: 3720 nM
concentration at 2 h [12]: 600 nM
AUClast (Plasma [13]): 1857 ng·h/mL
concentration at 0.25 h [14]: 1200 nM
concentration at 0.5 h [15]: 1200 nM
IC50 [1]: 0.8 µM
concentration at 24 h [16]: 60 nM
Drug uptake (Brain [17]): 0.6 µmol/kg
Papp (Caco-2 [2]): 6.1 ×10⁻⁶ cm/s
Drug uptake (Brain [18]): 0.31 µmol/kg
Drug uptake (Brain [19]): 0.4 µmol/kg
concentration at 12 h [20]: 19 nM
Papp (Caco-2 [3]): 0.3 ×10⁻⁶ cm/s
concentration at 1 h [21]: 1270 nM
Drug uptake (Brain [22]): 0.23 µmol/kg
t1/2 (Brain [23]): 5.44 h
Drug uptake (Brain [24]): 0.023 µmol/kg
concentration at 4 h [25]: 2.8 nM
Cmax (Brain [26]): 1.28 µmol/kg
AUC (Brain [27]): 607 ng·h/mL
AUClast (Brain [28]): 546 ng·h/mL
Activity [4]: 709%
t1/2 (Liver): 0.5 h
Drug uptake (Brain [29]): 0 µmol/kg
Drug uptake (Brain [30]): 1.28 µmol/kg
Drug uptake (Brain [31]): 0.083 µmol/kg
Kp [32]: 0.29
Activity [5]: 0.077 µM

COc1nc(-c2ccccc2)nnc1-c1ccccc1
Activity [33]: Active
Activity [34]: Dose-dependent effect

O=C([O-])CCCc1ccccc1.[Na+] [SODIUM PHENYLBUTYRATE]
half-life [35]: 1.5 h

O=C(Nc1ccccc1)C1CCN(c2ncc(-c3ccc4c(c3)OCCCO4)s2)CC1
IC50 [1]: 4 µM
Activity [4]: 353%
t1/2 (Liver): < 0.25 h
Activity [5]: 0.049 µM

CSc1ccc(-c2cnc(N3CCC(C(N)=O)CC3)s2)cc1
IC50 [1]: 40 µM
Papp (Caco-2 [2]): 1.6 ×10⁻⁶ cm/s
Papp (Caco-2 [3]): 0.2 ×10⁻⁶ cm/s
Activity [4]: 576%
t1/2 (Liver): 0.033 h
Activity [5]: 0.031 µM
